Measurements: ChEMBL document CHEMBL2331248, “Synthesis and biological evaluation of novel 2,4-disubstituted quinazoline analogues as GPR119 agonists” (Bioorg Med Chem, 2013)
pEC50: −log10 of the molar value. The source made the active and inactive calls. The calls are words filed in the database; no cut-off is given here.

Tests used:
Type in all cases: functional, cell-based
[1] = molecular target: T1, Glucose-dependent insulinotropic receptor (Homo sapiens) (UniProt Q8TDV5); experiment: Agonist activity at human GPR119 expressed in HEK293 cells assessed as cAMP accumulation after 60 mins relative to OEA
T1 sequence (whole entry): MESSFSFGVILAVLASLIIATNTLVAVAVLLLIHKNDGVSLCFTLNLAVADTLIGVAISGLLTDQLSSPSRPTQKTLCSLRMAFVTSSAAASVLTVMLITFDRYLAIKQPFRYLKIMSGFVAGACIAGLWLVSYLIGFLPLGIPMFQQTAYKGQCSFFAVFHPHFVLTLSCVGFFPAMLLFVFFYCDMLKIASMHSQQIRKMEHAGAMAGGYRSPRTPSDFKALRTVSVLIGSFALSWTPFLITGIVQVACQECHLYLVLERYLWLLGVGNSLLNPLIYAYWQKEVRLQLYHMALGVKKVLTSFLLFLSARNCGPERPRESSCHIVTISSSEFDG
Outline: (§1)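 HEK293 cells (4x10³/well) seeded, after 24h transiently transfected with human GPR119 expression plasmid via Lipofectamine/Plus; 24h later exposed to compounds in KRBH with 0.1% BSA and 500 μM IBMX, 60 min, 37 C. Lysed 10 min at room temperature (50 mM phosphate, 1 M KF, 1.25% Triton X-100, pH 7.0); cAMP read by HTRF. EC50 taken as concentration giving 50% of OEA cAMP stimulation; %max relative to OEA maximal effect.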

[2] = molecular target: T2, Glucose-dependent insulinotropic receptor (Homo sapiens, UniProt Q8TDV5); experiment: Agonist activity at human GPR119 expressed in HEK293 cells assessed as cAMP accumulation after 60 mins; outline: as §1
T2 sequence (Q8TDV5 whole entry): T1 sequence (whole entry)

[3] = molecular target: T1, Glucose-dependent insulinotropic receptor (Homo sapiens); experiment: Agonist activity at human GPR119 expressed in HEK293 cells assessed as cAMP accumulation at 10 uM after 60 mins relative to OEA; outline: as §1
[4] = molecular target: T1, Glucose-dependent insulinotropic receptor (Homo sapiens); experiment: Agonist activity at human GPR119 expressed in HEK293 cells assessed as cAMP accumulation at 10 uM after 60 mins

| Emax [1] [%] | pEC50 [2] | Emax [3] | Activity [4] | SMILES |
| --- | --- | --- | --- | --- |
| 32.7 | < 5.00 |  |  | COc1cc2nc(N3CCC4CCC(C3)N4C(=O)OC(C)(C)C)nc(Nc3ccc(S(C)(=O)=O)cc3)c2cc1OC (racemic) |
| 44.3 | < 5.00 |  |  | COc1cc2nc(N3CCC4CCC(C3)N4Cc3ccccc3)nc(Nc3ccc(S(C)(=O)=O)cc3F)c2cc1OC (racemic) |
| 23.4 | < 5.00 |  |  | COc1cc2nc(N3CCC4CCC(C3)N4Cc3ccccc3)nc(Nc3ccc(S(C)(=O)=O)cc3)c2cc1OC (racemic) |
| 37.5 | < 5.00 |  |  | COc1cc2nc(Nc3ccc(S(C)(=O)=O)cc3)nc(N3CCC4CCC(C3)N4C(=O)OC(C)(C)C)c2cc1OC (racemic) |
| 15.1 | < 5.00 |  |  | COc1cc2nc(Nc3ccc(S(C)(=O)=O)cc3)nc(NCC3CC4CCC(C3)N4C(=O)OC(C)(C)C)c2cc1OC (centres undefined) |
| 32.8 | < 5.00 |  |  | COc1cc2nc(Nc3ccc(S(C)(=O)=O)cc3)nc(N3CCC4CCC(C3)N4Cc3ccccc3)c2cc1OC (racemic) |
| 17 | < 5.00 |  |  | COc1cc2nc(Nc3ccc(S(C)(=O)=O)cc3)nc(NC3CC4CCC(C3)N4C(=O)OC(C)(C)C)c2cc1OC (centres undefined) |

Continued, compound first:

| SMILES | Emax [1] [%] | pEC50 [2] | Emax [3] | Activity [4] |
| --- | --- | --- | --- | --- |
| COc1cc2nc(Nc3ccc(S(C)(=O)=O)cc3)nc(OCC3CCN(C(=O)OC(C)(C)C)CC3)c2cc1OC | 17.4 | < 5.00 |  |  |
| COc1cc2nc(Nc3ccc(S(C)(=O)=O)cc3F)nc(OC3CCN(C(=O)OC(C)(C)C)CC3)c2cc1OC | 19.7 | < 5.00 |  |  |
| COc1cc2nc(Nc3ccc(S(C)(=O)=O)cc3F)nc(OCC3CCN(C(=O)OC(C)(C)C)CC3)c2cc1OC | 21.3 | < 5.00 |  |  |
| COc1cc2nc(NCC3CC4CCC(C3)N4C(=O)OC(C)(C)C)nc(Nc3ccc(S(C)(=O)=O)cc3F)c2cc1OC (centres undefined) | 53.7 | 6.00 |  |  |
| COc1cc2nc(N3CCC4CCC(C3)N4C(=O)OC(C)(C)C)nc(Nc3ccc(S(C)(=O)=O)cc3F)c2cc1OC (racemic) | 56.9 | 6.00 |  |  |
| CCCCCCCC/C=C\CCCCCCCC(=O)NCCO [OLEOYLETHANOLAMIDE] |  | 5.66 |  |  |
| COc1cc2nc(NC3CC4CCC(C3)N4C(=O)OC(C)(C)C)nc(Nc3ccc(S(C)(=O)=O)cc3F)c2cc1OC (centres undefined) | 46.2 | 6.00 |  |  |
| COc1cc2nc(Nc3ccc(S(C)(=O)=O)cc3)nc(OC3CCN(C(=O)OC(C)(C)C)CC3)c2cc1OC | 20.6 | < 5.00 |  |  |
| COc1cc2nc(NCC3CC4CCC(C3)N4C(=O)OC(C)(C)C)nc(Nc3ccc(S(C)(=O)=O)cc3)c2cc1OC (centres undefined) | 19.9 | < 5.00 |  |  |
| COc1cc2nc(OC3CCN(C(=O)OC(C)(C)C)CC3)nc(Nc3ccc(S(C)(=O)=O)cc3F)c2cc1OC | 19.6 | < 5.00 |  |  |
| COc1cc2nc(OCC3CCN(C(=O)OC(C)(C)C)CC3)nc(Nc3ccc(S(C)(=O)=O)cc3)c2cc1OC |  |  | inactive | inactive |
| COc1cc2nc(OCC3CCN(C(=O)OC(C)(C)C)CC3)nc(Nc3ccc(S(C)(=O)=O)cc3F)c2cc1OC | 33.2 | < 5.00 |  |  |
| COc1cc2nc(OC3CCN(C(=O)OC(C)(C)C)CC3)nc(Nc3ccc(S(C)(=O)=O)cc3)c2cc1OC | 17.9 | < 5.00 |  |  |
